The source of these data is ChEMBL document CHEMBL3120119, “Development of novel tetrahydrothieno[2,3-c]pyridine-3-carboxamide based Mycobacterium tuberculosis pantothenate synthetase inhibitors: molecular hybridization from known antimycobacterial leads” (Bioorg Med Chem, 2014).

≈ marks a conversion by molar mass, not a printed value.

Data set [1] deals with Mycobacterium tuberculosis. Put plainly: Antimycobacterial activity against Mycobacterium tuberculosis H37Rv ATCC 27294 after 28 days by agar dilution method. Type of data set: functional. Conditions: H37Rv ATCC 27294, 672 h. In a few lines:
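Agar dilution on Middlebrook 7H11 agar tubes with OADC, drug 50 to 0.78 µg/mL, in duplicate. Inoculum from fresh slants adjusted to 1 mg/mL wet weight in 0.05% Tween 80 saline, diluted 10^-2 (~10^7 cfu/mL); 5 µL spotted. Incubated 37 °C, MIC read after 28 days.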
Background: Agar dilution tests growth on a series of plates holding different concentrations.

Data set [2] deals with T1, Pantothenate synthetase (Mycobacterium tuberculosis, UniProt P9WIL5).
T1 sequence (P9WIL5 whole entry): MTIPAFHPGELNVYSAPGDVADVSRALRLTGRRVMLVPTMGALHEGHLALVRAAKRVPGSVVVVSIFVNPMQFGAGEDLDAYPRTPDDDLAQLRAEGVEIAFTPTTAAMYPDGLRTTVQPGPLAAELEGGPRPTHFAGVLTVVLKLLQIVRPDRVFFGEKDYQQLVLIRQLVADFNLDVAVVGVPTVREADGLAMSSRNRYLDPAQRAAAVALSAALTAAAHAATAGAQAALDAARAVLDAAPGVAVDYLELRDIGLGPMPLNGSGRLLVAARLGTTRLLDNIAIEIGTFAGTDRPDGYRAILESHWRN
Put plainly: Inhibition of Mycobacterium tuberculosis pantothenate synthetase expressed in Escherichia coli BL21 (DE3). The gist of the method:
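panC (Rv3602c) cloned into E. coli BL21(DE3). Coupled assay: reagent mix of NADH, pantoic acid, β-alanine, ATP, phosphoenolpyruvate, MgCl2, myokinase, pyruvate kinase, lactate dehydrogenase; reaction started with PS; A340 read every 12 s for 120 s.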

Data set [3] can be described thus: Cytotoxicity against mouse RAW264.7 cells at 50 uM after 72 hrs by MTT assay. Type of data set: cell-based. The settings on record: read-out: INH. On the technique in general: Formazan colour is commonly taken as a measure of viable cells.
Data set [4] deals with T2, Pantothenate synthetase (Mycobacterium tuberculosis) (UniProt P9WIL5).
T2 sequence (whole entry): T1 sequence (P9WIL5 whole entry)
Put plainly: Binding affinity to Mycobacterium tuberculosis pantothenate synthetase expressed in Escherichia coli BL21 (DE3) assessed as increase in thermal stability. In a few lines: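 Differential scanning fluorimetry: protein–ligand complexes heated from 25 °C to 95 °C in 0.1 °C steps with SYPRO Orange dye; melting temperature shift relative to native protein recorded.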

The MIC is the smallest concentration in the dilution series that meets the test's criterion for growth inhibition. Read a low MIC as a more susceptible organism. By IC50 is commonly meant the concentration that inhibits the measured activity by half. Turning to `NC(=O)c1c(NC(=O)c2ccc([N+](=O)[O-])o2)sc2c1CCN(C(=O)NCc1ccccc1)C2`, in data set [1], the MIC was determined as 26.6 µM (≈ 12.5 µg/mL). Also, in data set [2], half-maximal inhibition (IC50) was put at 14.1 µM. The cytotoxicity at 72 h, 50 µM in data set [3] is 24.3%.
Consider `NC(=O)c1c(NC(=O)c2ccc([N+](=O)[O-])o2)sc2c1CCN(C(=O)Nc1ccc([N+](=O)[O-])cc1)C2`, for which, in data set [1], the MIC came out at 24.9 µM (≈ 12.5 µg/mL). It took 19.8 µM to reach half-maximal inhibition in data set [2] (IC50). Besides, the cytotoxicity at 72 h, 50 µM in data set [3] was determined as 36.1%.
In data set [1], `CC[C@@H](CO)NCCN[C@@H](CC)CO` [ETHAMBUTOL] registered an MIC of 7.64 µM (≈ 1.56 µg/mL). Moreover, the IC50 in data set [2] is > 25 µM.
For `NC(=O)c1c(NC(=O)c2ccc([N+](=O)[O-])o2)sc2c1CCN(C(=O)Nc1ccc(Cl)cc1)C2` the same measures were 51 µM (≈ 25 µg/mL) and > 25 µM.
On to `COc1ccc(S(=O)(=O)N2CCc3c(sc(NC(=O)c4ccc([N+](=O)[O-])o4)c3C(N)=O)C2)cc1`, for which, in data set [1], the lowest concentration to inhibit growth (MIC) was 24.6 µM (≈ 12.5 µg/mL). The same compound registered a 50% inhibitory concentration (IC50) in data set [2] of 20.3 µM. Further, the cytotoxicity at 72 h, 50 µM in data set [3] came to 19.4%.
The compound `NNC(=O)c1ccncc1` [ISONIAZID] had a minimum inhibitory concentration (MIC) in data set [1] of 0.72 µM (≈ 0.0987 µg/mL). Besides, in data set [2], the IC50 is > 25 µM.
For `NC(=O)c1c(NC(=O)c2ccc([N+](=O)[O-])o2)sc2c1CCN(S(=O)(=O)c1ccc([N+](=O)[O-])cc1)C2` the same measures were 47.9 µM (≈ 25 µg/mL) and > 25 µM.
With `NC(=O)c1c(NC(=O)c2ccc([N+](=O)[O-])s2)sc2c1CCN(S(=O)(=O)c1ccc([N+](=O)[O-])cc1)C2`, the lowest concentration to inhibit growth in data set [1] (MIC) was 9.28 µM (≈ 4.99 µg/mL). Besides, in data set [4], the Tm was found to be 50.4 °C. The compound further yielded an IC50 in data set [2] of 5.87 µM. Also, in data set [3], the cytotoxicity at 72 h, 50 µM was found to be 29.2%.
The compound `NC(=O)c1c(NC(=O)c2ccc([N+](=O)[O-])o2)sc2c1CCN(S(=O)(=O)c1ccc(Br)cc1)C2` gave an MIC in data set [1] of 45 µM (≈ 25 µg/mL). The half-inhibitory concentration (IC50) in data set [2] is > 25 µM.
`NC(=O)c1c(NC(=O)c2ccc([N+](=O)[O-])s2)sc2c1CCN(C(=O)Nc1ccc([N+](=O)[O-])cc1)C2` gave a minimal inhibitory concentration (MIC) in data set [1] of 12.1 µM (≈ 6.24 µg/mL). Further, in data set [2], the IC50 is 9.68 µM. In data set [3], the cytotoxicity at 72 h, 50 µM stood at 33.6%.
For `COc1ccc(NC(=O)N2CCc3c(sc(NC(=O)c4ccc([N+](=O)[O-])s4)c3C(N)=O)C2)cc1`, the MIC in data set [1] worked out at 24.9 µM (≈ 12.5 µg/mL). In data set [2], this compound displayed an IC50 of 14.5 µM. For the same compound, the cytotoxicity at 72 h, 50 µM in data set [3] was 20.9%.
In turn, `CC(=O)c1ccc(S(=O)(=O)N2CCc3c(sc(NC(=O)c4ccc([N+](=O)[O-])s4)c3C(N)=O)C2)cc1` returned an MIC in data set [1] of 46.7 µM (≈ 25 µg/mL). The IC50 in data set [2] was > 25 µM.
Turning to `NC(=O)c1c(NC(=O)c2ccc([N+](=O)[O-])o2)sc2c1CCN(C(=S)Nc1ccc(F)cc1)C2`, in data set [1], the MIC is 25.5 µM (≈ 12.5 µg/mL). For the same compound, in data set [2], half-maximal inhibition (IC50) was put at 20.9 µM. The cytotoxicity at 72 h, 50 µM in data set [3] is 28.1%.
For `NC(=O)c1c(NC(=O)c2ccc([N+](=O)[O-])s2)sc2c1CCN(S(=O)(=O)c1ccc(Br)cc1)C2` the same measures were 21.9 µM (≈ 12.5 µg/mL), 14.2 µM and 26.8%.
The corresponding values for `NC(=O)c1c(NC(=O)c2ccc([N+](=O)[O-])s2)sc2c1CCN(C(=S)NCc1ccccc1)C2` are 19.9 µM (≈ 9.99 µg/mL), 13.2 µM and 22.2%.
The compound `COc1ccc(S(=O)(=O)N2CCc3c(sc(NC(=O)c4ccc([N+](=O)[O-])s4)c3C(N)=O)C2)cc1` yielded an MIC in data set [1] of 23.9 µM (≈ 12.5 µg/mL). For the same compound, the IC50 in data set [2] amounted to 19 µM. The cytotoxicity at 72 h, 50 µM in data set [3] was 24.5%.
The corresponding values for `NC(=O)c1c(NC(=O)c2ccc([N+](=O)[O-])o2)sc2c1CCN(C(=S)Nc1ccc(Cl)cc1)C2` are 24.7 µM (≈ 12.5 µg/mL), 19.2 µM and 24.7%.
For `NC(=O)c1c(NC(=O)c2ccc([N+](=O)[O-])s2)sc2c1CCN(S(=O)(=O)c1ccc(F)cc1)C2` the same measures were 12.2 µM (≈ 6.24 µg/mL), 11.7 µM and 30.2%.
The corresponding values for `NC(=O)c1c(NC(=O)c2ccc([N+](=O)[O-])o2)sc2c1CCN(C(=S)NCc1ccccc1)C2` are 26.5 µM (≈ 12.9 µg/mL), 17 µM and 18.1%.
In data set [1], `NC(=O)c1c(NC(=O)c2ccc([N+](=O)[O-])s2)sc2c1CCN(C(=S)Nc1ccc([N+](=O)[O-])cc1)C2` yielded an MIC of 11.7 µM (≈ 6.24 µg/mL). In data set [2], this compound gave an IC50 of 9.11 µM. For the same compound, the cytotoxicity at 72 h, 50 µM in data set [3] was 28.6%.
As to `COc1ccc(NC(=O)N2CCc3c(sc(NC(=O)c4ccc([N+](=O)[O-])o4)c3C(N)=O)C2)cc1`, in data set [1], the MIC was determined as 53.2 µM (≈ 25.8 µg/mL). For the same compound, the IC50 in data set [2] is 15.1 µM.
The corresponding values for `CC(=O)c1ccc(S(=O)(=O)N2CCc3c(sc(NC(=O)c4ccc([N+](=O)[O-])o4)c3C(N)=O)C2)cc1` are 48.2 µM (≈ 25 µg/mL) and > 25 µM.
With `NC(=O)c1c(NC(=O)c2ccc([N+](=O)[O-])o2)sc2c1CCN(S(=O)(=O)c1ccc(F)cc1)C2`, in data set [1], it took 25.2 µM (≈ 12.5 µg/mL) to inhibit growth (MIC). In addition, the midpoint of inhibition in data set [2], the IC50, lay at 17.6 µM. In addition, the cytotoxicity at 72 h, 50 µM in data set [3] worked out at 22.1%.
`NC(=O)c1c(NC(=O)c2ccc([N+](=O)[O-])s2)sc2c1CCN(C(=O)NCc1ccccc1)C2` yielded an MIC in data set [1] of 25.7 µM (≈ 12.5 µg/mL). The same compound yielded an IC50 in data set [2] of 18.2 µM. Also, in data set [3], the cytotoxicity at 72 h, 50 µM turned out to be 26.1%.
For `NC(=O)c1c(NC(=O)c2ccc([N+](=O)[O-])s2)sc2c1CCN(C(=S)Nc1ccc(Cl)cc1)C2` the same measures were 11.9 µM (≈ 6.24 µg/mL), 6.28 µM and 21.4%.
In turn, `NC(=O)c1c(NC(=O)c2ccc([N+](=O)[O-])s2)sc2c1CCN(C(=O)Nc1ccc(Cl)cc1)C2` returned an MIC in data set [1] of 12.3 µM (≈ 6.23 µg/mL). The IC50 in data set [2] is 10.2 µM. Further, the cytotoxicity at 72 h, 50 µM in data set [3] worked out at 24.4%.
For `NC(=O)c1c(NC(=O)c2ccc([N+](=O)[O-])s2)sc2c1CCN(C(=S)Nc1ccc(F)cc1)C2` the same measures were 12.3 µM (≈ 6.24 µg/mL), 10.2 µM and 26.8%.
With `NC(=O)c1c(NC(=O)c2ccc([N+](=O)[O-])o2)sc2c1CCN(C(=S)Nc1ccc([N+](=O)[O-])cc1)C2`, the MIC in data set [1] is 24.2 µM (≈ 12.5 µg/mL). It took 18.7 µM to reach half-maximal inhibition in data set [2] (IC50). The cytotoxicity at 72 h, 50 µM in data set [3] was determined as 28.2%.
Take `CC(=O)N1CCc2c(sc(NC(=O)c3cccs3)c2C(N)=O)C1`: inhibition of growth in data set [1] (MIC) required 9.15 µM (≈ 3.2 µg/mL). Moreover, the IC50 in data set [2] was > 25 µM.
